From ChEMBL document CHEMBL1125672, “2-acetylpyridine thiosemicarbazones. 13. Derivatives with antifilarial activity” (1991)

Tests used:
Format in all cases: functional
Onchocerca gutturosa [1] = assay: Mean motility score for treated Onchocerca gutturosa involving LLCMK2 feeder cells at a concentration of 4.88*10e-8M at 168 h
Procedure, shortened: (§1)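 Single male O. gutturosa worms (obtained following abattoir slaughter) per well in Eagle's MEM with 10% heat-inactivated fetal calf serum, penicillin, streptomycin, amphotericin B and bicarbonate, over LLCMK2 feeder cells, 5% CO2 in air. Drug dissolved in DMSO; controls received matched DMSO ≤0.016%. Motility scored 0 (immotile) to 10 (maximum control activity) every 30 min to 4.5 h, then days 1, 2, 3, 4, 7.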

Onchocerca gutturosa [2] = assay: Mean motility score for treated Onchocerca gutturosa involving LLCMK2 feeder cells at a concentration of 5*10e-5 M at 168 h; procedure, shortened: as §1
Onchocerca gutturosa [3] = assay: Mean motility score for treated Onchocerca gutturosa involving LLCMK2 feeder cells at a concentration of 1.95*10e-8 M at 1 h
Procedure, shortened: (§2)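 One male O. gutturosa per well over LLCMK2 feeder cells in MEM with 10% heat-inactivated FCS, antibiotics and bicarbonate, 5% CO2; compound introduced in DMSO (≤0.016%, equal DMSO in controls). Motility scored 0 (immotile) to 10 (maximal control activity) every 30 min to 4.5 h, then at 1, 2, 3, 4 and 7 days.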

Onchocerca gutturosa [4] = assay: Mean motility score for treated Onchocerca gutturosa involving LLCMK2 feeder cells at a concentration of 4.88*10e-8M at 3.5 h; procedure, shortened: as §1
Onchocerca gutturosa [5] = assay: Mean motility score for treated Onchocerca gutturosa involving LLCMK2 feeder cells at a concentration of 3.05*10e-8 M at 2 h; details: in the assay text read “3.05*10e-9 M” for “3.05*10e-8 M”; procedure, shortened: as §2
Onchocerca gutturosa [6] = assay: Mean motility score for treated Onchocerca gutturosa involving LLCMK2 feeder cells at a concentration of 1.95*10e-8 M at 168 h; procedure, shortened: as §2
Onchocerca gutturosa [7] = assay: Mean motility score for treated Onchocerca gutturosa involving LLCMK2 feeder cells at a concentration of 3.1*10e-6 M at 1.5 h; procedure, shortened: as §1
Onchocerca gutturosa [8] = assay: Mean motility score for treated Onchocerca gutturosa involving LLCMK2 feeder cells at a concentration of 4.88*10e-8M at 2 h; procedure, shortened: as §1
Onchocerca gutturosa [9] = assay: Mean motility score for treated Onchocerca gutturosa involving LLCMK2 feeder cells at a concentration of 3.1*10e-6 M at 0.5 h; procedure, shortened: as §1
Onchocerca gutturosa [10] = assay: Mean motility score for treated Onchocerca gutturosa involving LLCMK2 feeder cells at a concentration of 1.95*10e-8 M at 3.5 h; details: in the assay text read “1.95*10e-7 M” for “1.95*10e-8 M”; procedure, shortened: as §2
Onchocerca gutturosa [11] = assay: Mean motility score for treated Onchocerca gutturosa involving LLCMK2 feeder cells at a concentration of 1.95*10e-8 M at 2.5 h; procedure, shortened: as §2
Onchocerca gutturosa [12] = assay: Mean motility score for treated Onchocerca gutturosa involving LLCMK2 feeder cells at a concentration of 1.95*10e-8 M at 72 h; procedure, shortened: as §2
Onchocerca gutturosa [13] = assay: Mean motility score for treated Onchocerca gutturosa involving LLCMK2 feeder cells at a concentration of 4.88*10e-8M at 24 h; procedure, shortened: as §1
Onchocerca gutturosa [14] = assay: Colorimetric quantification of male Onchocerca gutturosa viability, expressed as % inhibition of formazan formation at 1.95*10e-7 M conc. by using tetrazolium Dye MTT assay
Procedure, shortened: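 Single intact male O. gutturosa, cultured with LLCMK2 feeder cells in MEM + 10% heat-inactivated FCS (5% CO2), drug added from DMSO (≤0.016% DMSO in controls). MTT read after 168 h: worm in 0.5 mg/mL MTT, 30 min at 36.5 °C, formazan solubilized in DMSO 1 h at room temperature, absorbance 490 nm vs DMSO blank.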

Onchocerca gutturosa [15] = assay: Mean motility score for treated Onchocerca gutturosa involving LLCMK2 feeder cells at a concentration of 3.1*10e-6 M at 2 h; procedure, shortened: as §1
Onchocerca gutturosa [16] = assay: Mean motility score for treated Onchocerca gutturosa involving LLCMK2 feeder cells at a concentration of 3.1*10e-6 M at 96 h; procedure, shortened: as §1
Onchocerca gutturosa [17] = assay: Mean motility score for treated Onchocerca gutturosa involving LLCMK2 feeder cells at a concentration of 4.88*10e-8M at 3 h; procedure, shortened: as §1
Onchocerca gutturosa [18] = assay: Mean motility score for treated Onchocerca gutturosa involving LLCMK2 feeder cells at a concentration of 1.95*10e-8 M at 4.5 h; procedure, shortened: as §2
Onchocerca gutturosa [19] = assay: Mean motility score for treated Onchocerca gutturosa involving LLCMK2 feeder cells at a concentration of 3.1*10e-6 M at 72 h; procedure, shortened: as §1
Onchocerca gutturosa [20] = assay: Mean motility score for treated Onchocerca gutturosa involving LLCMK2 feeder cells at a concentration of 1.95*10e-8 M at 24 h; procedure, shortened: as §2
Onchocerca gutturosa [21] = assay: Mean motility score for treated Onchocerca gutturosa involving LLCMK2 feeder cells at a concentration of 1.95*10e-8 M at 96 h; procedure, shortened: as §2
Onchocerca volvulus = assay: Colorimetric quantification of male Onchocerca volvulus viability, expressed as % inhibition of formazan formation at 5*10e-5 M conc. by using tetrazolium Dye MTT assay
Procedure, shortened: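 Male O. volvulus dissected from human nodules within 24 h (kept in medium on ice), cultured without feeder cells in medium with 10% serum; drug from DMSO stock. MTT after 96 h: single worm, 0.5 mg/mL MTT, 30 min at 36.5 °C, formazan dissolved in DMSO 1 h at room temperature, absorbance 490 nm against DMSO blank.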

Onchocerca gutturosa [22] = assay: Mean motility score for treated Onchocerca gutturosa involving LLCMK2 feeder cells at a concentration of 1.21*10e-8M at 1.5 h; procedure, shortened: as §2
Onchocerca gutturosa [23] = assay: Mean motility score for treated Onchocerca gutturosa involving LLCMK2 feeder cells at a concentration of 1.94*10e-7M at 168 h(O = IMMOTILE); procedure, shortened: as §2
Onchocerca gutturosa [24] = assay: Mean motility score for treated Onchocerca gutturosa involving LLCMK2 feeder cells at a concentration of 1.94*10e-7M at 0.5 h; procedure, shortened: as §2
Onchocerca gutturosa [25] = assay: Mean motility score for treated Onchocerca gutturosa involving LLCMK2 feeder cells at a concentration of 1.21*10e-8M at 96 h; procedure, shortened: as §2
Acanthocheilonema viteae = assay: anti-filarial Activity was measured against Acanthocheilonema viteae in jirds at 50 mg/kg/day(5 days) dose
Procedure, shortened: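 Jirds with established B. pahangi or A. viteae infections were given drug once daily for 5 days by subcutaneous injection, at the maximum tolerated dose and, where supply allowed, graded lower doses. Tolerance was first checked in noninfected jirds with a single 200 mg/kg oral or subcutaneous dose, watching 72 h for excessive weight loss or death. Macrofilarial suppression was the read-out.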

Onchocerca gutturosa [26] = assay: Mean motility score for treated Onchocerca gutturosa involving LLCMK2 feeder cells at a concentration of 1.21*10e-8M at 24 h; procedure, shortened: as §2
Onchocerca gutturosa [27] = assay: Mean motility score for treated Onchocerca gutturosa involving LLCMK2 feeder cells at a concentration of 1.21*10e-8M at 1 h; procedure, shortened: as §2
Onchocerca gutturosa [28] = assay: Mean motility score for treated Onchocerca gutturosa involving LLCMK2 feeder cells at a concentration of 1.94*10e-7M at 2 h; procedure, shortened: as §2
Onchocerca gutturosa [29] = assay: Mean motility score for treated Onchocerca gutturosa involving LLCMK2 feeder cells at a concentration of 1.21*10e-8M at 0.5 h; procedure, shortened: as §2
Onchocerca gutturosa [30] = assay: Mean motility score for treated Onchocerca gutturosa involving LLCMK2 feeder cells at a concentration of 3.05*10e-9 M at 2 h; procedure, shortened: as §1

## C/C(=N\NC(=S)N1CCCCCC1)c1ccccn1
Onchocerca gutturosa [1]
  Motility: 0
Onchocerca gutturosa [2]
  Motility: 0
Onchocerca gutturosa [3]
  Motility: 9.5
Onchocerca gutturosa [4]
  Motility: 8.5
Onchocerca gutturosa [5]
  Motility: 9.8
Onchocerca gutturosa [6]
  Motility: 0
Onchocerca gutturosa [7]
  Motility: 9.8
Onchocerca gutturosa [8]
  Motility: 8.8
Onchocerca gutturosa [9]
  Motility: 9.5
Onchocerca gutturosa [10]
  Motility: 10
Onchocerca gutturosa [11]
  Motility: 9.3
Onchocerca gutturosa [12]
  Motility: 1
Onchocerca gutturosa [13]
  Motility: 4
Onchocerca gutturosa [14]
  Inhibition: 70.4%
Onchocerca gutturosa [15]
  Motility: 9.8
Onchocerca gutturosa [16]
  Motility: 0
Onchocerca gutturosa [17]
  Motility: 9
Onchocerca gutturosa [18]
  Motility: 9.5
Onchocerca gutturosa [19]
  Motility: 0
Onchocerca gutturosa [20]
  Motility: 8
Onchocerca gutturosa [21]
  Motility: 0

## C/C(=N\NC(S)=Nc1ccccc1N)c1ccccn1
Onchocerca volvulus
  Inhibition: 53.8%
Onchocerca gutturosa [22]
  Motility: 4.3
Onchocerca gutturosa [23]
  Motility: 0
Onchocerca gutturosa [24]
  Motility: 9.8
Onchocerca gutturosa [25]
  Motility: 3.8
Acanthocheilonema viteae
  Suppression: 100%
Onchocerca gutturosa [26]
  Motility: 9
Onchocerca gutturosa [27]
  Motility: 8.5
Onchocerca gutturosa [28]
  Motility: 9
Onchocerca gutturosa [29]
  Motility: 9
Onchocerca gutturosa [30]
  Motility: 7.5
